Data as given in ChEMBL document CHEMBL4732211, “Multifunctional agents based on benzoxazolone as promising therapeutic drugs for diabetic nephropathy” (Eur J Med Chem, 2021).
pIC50: −log10 of the molar value. Active and inactive are the calls of the source. No cut-off for these calls is given here.

Tests used:
Rattus norvegicus = species on record: Rattus norvegicus; assay: Selectivity index, ratio of IC50 for Wistar rat kidney ALR1 to IC50 for Wistar rat lens ALR2
Method in brief: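 Aldose reductases (ALR2, ALR1) prepared from Wistar rats (200-250 g). NADPH loss followed at 340 nm for 4 min after substrate start, following 10 min preincubation. ALR2: pH 6.2 phosphate, 30 °C, NADPH 0.10 mM, D,L-glyceraldehyde 10 mM. ALR1: pH 7.2, 37 °C, NADPH 0.12 mM, D-glucuronate 20 mM. 0.5% DMSO; non-enzymatic rate subtracted. IC50 from log dose-response with ≥3 concentrations (20-80% inhibition), triplicate.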

[1] = biological target: Aldo-keto reductase family 1 member A1 (Rattus norvegicus, UniProt P51635); assay: Inhibition of Wistar rat kidney ALR1 assessed as reduction in NADPH oxidation using sodium D-glucuronate and NADPH as substrate preincubated for 10 mins followed by substrate addition and measured for 4 mins by spectrophotometric analysis; assay type: tissue-based
[2] = biological target: Aldo-keto reductase family 1 member B1 (Rattus norvegicus, UniProt P07943); assay: Inhibition of Wistar rat lens ALR2 assessed as reduction in NADPH oxidation using D,L-glyceraldehyde and NADPH as substrate preincubated for 10 mins followed by substrate addition and measured for 4 mins by spectrophotometric analysis; assay type: tissue-based
[3] = Antioxidant activity assessed as DPPH radical scavenging activity at 10 uM after 30 mins by spectrophotometric analysis; assay type: functional
Method in brief: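 DPPH in methanol (1 mL, 0.025 mg/mL) plus methanol 1.9 mL and compound in methanol, final 100, 50 and 10 µM; absorbance at 517 nm. Scavenging % = 1 − (A_sample − A_blank)/A_control, where the blank is compound without DPPH. Trolox reference.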

Mus musculus [4] = assay: Antidiabetic activity in STZ-induced Kunming mouse model of diabetes assessed as reduction in blood glucose level at 80 mg/kg, po administered QD via gavage for 4 weeks and measured at week 2 to 4; assay type: functional, organism-based; settings: time 2-4 weeks
Mus musculus [5] = assay: Inhibition of polyol pathway in STZ-induced Kunming mouse model of diabetes assessed as decrease in sorbitol level in kidney cortex at 80 mg/kg, po administered daily via gavage for 8 weeks and measured at 6 hrs post-final drug dose by fluorospectrophotometric analysis; assay type: functional
Mus musculus [6] = assay: Antioxidant activity in STZ-induced diabetic Kunming mouse assessed as reduction in liver MDA level at 80 mg/kg, po administered daily via gavage for 8 weeks and measured at 6 hrs post-final drug dose relative to STZ-treated group; assay type: functional; settings: 1344 h
Mus musculus [7] = assay: Reno-protective activity in STZ-induced Kunming mouse model of diabetes assessed as reduction in albumin to creatinine ratio at 80 mg/kg, po administered daily via gavage for 8 weeks; assay type: functional
Mus musculus [8] = assay: Reno-protective activity in STZ-induced Kunming mouse model of diabetes assessed as reduction in urinary total protein excretion at 80 mg/kg, po administered daily via gavage for 8 weeks and measured at week 8 relative to control; assay type: functional
Mus musculus [9] = assay: Reno-protective activity in STZ-induced Kunming mouse model of diabetes assessed as reduction in urinary total protein excretion at 80 mg/kg, po administered daily via gavage for 8 weeks and measured at week 6 relative to control; assay type: functional
Mus musculus [10] = assay: Reno-protective activity in STZ-induced Kunming mouse model of diabetes assessed as reduction in urinary total protein excretion at 80 mg/kg, po administered daily via gavage for 8 weeks and measured at week 4 relative to control; assay type: functional

Chain of Aldo-keto reductase family 1 member A1 (P51635 whole entry, looked up): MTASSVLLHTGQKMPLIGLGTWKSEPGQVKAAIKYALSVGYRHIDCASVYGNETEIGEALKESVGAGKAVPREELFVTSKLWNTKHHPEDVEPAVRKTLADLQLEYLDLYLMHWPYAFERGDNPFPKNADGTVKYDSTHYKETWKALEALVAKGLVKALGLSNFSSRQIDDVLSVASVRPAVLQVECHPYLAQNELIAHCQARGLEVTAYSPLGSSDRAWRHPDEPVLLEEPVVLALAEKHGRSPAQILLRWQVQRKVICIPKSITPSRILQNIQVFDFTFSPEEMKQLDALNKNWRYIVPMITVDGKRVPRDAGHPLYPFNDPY

| Structure (SMILES) | Ratio IC50 (Rattus norvegicus) | pIC50 [1] | pIC50 [2] | other results |
| --- | --- | --- | --- | --- |
| O=C(O)Cn1c(=O)oc2c(-c3ccc(CO)cc3)cccc21 | 1260 | 4.51 | 7.61 |  |
| COc1ccc(CCc2cccc3c2oc(=O)n3CC(=O)O)cc1 | 1390 | 3.76 | 6.90 |  |
| O=C(O)Cn1c(=O)oc2cc(/C=C/c3ccccc3)ccc21 | 39 | 5.59 | 7.18 |  |
| O=C(O)Cn1c(=O)oc2c(-c3ccc(-c4ccc5ccccc5c4)cc3)cccc21 | 387 | 5.05 | 7.64 |  |
| COc1ccc(/C=C/c2cccc3c2oc(=O)n3CC(=O)O)cc1OC | 873 | 4.53 | 7.47 |  |
| COc1ccc(/C=C/c2cccc3c2oc(=O)n3CC(=O)O)cc1 | 594 | 5.20 | 7.97 |  |
| O=C(O)Cn1c(=O)oc2c(-c3ccc(-c4cccc5ccccc45)cc3)cccc21 | 2040 | 4.34 | 7.65 |  |
| O=C(O)Cn1c(=O)oc2c(/C=C/c3ccc(O)c(O)c3)cccc21 | 17 | 6.10 | 7.34 | Activity [3]: 22.7% |
| O=C(O)Cn1c(=O)oc2c(-c3ccc(-c4ccccc4)cc3)cccc21 | 82 | 5.21 | 7.12 |  |
| O=C(O)Cn1c(=O)oc2c(/C=C/c3ccccc3)cccc21 | 31000 | 2.77 | 7.26 |  |
| O=C(O)Cn1c(=O)oc2c(/C=C/c3ccc(O)cc3)cccc21 | 1940 | 4.17 | 7.46 | Activity [3]: 22.7% |
| CC(C)(C)c1ccc(-c2cccc3c2oc(=O)n3CC(=O)O)cc1 | 8200 | 3.76 | 7.67 |  |
| O=C(O)Cn1c(=O)oc2c(-c3ccc(O)c(O)c3)cccc21 | 17 | 5.18 | 6.41 | Activity [3]: 61.7% |
| O=C(O)Cn1c(=O)oc2c(/C=C/c3ccc(C(F)(F)F)cc3)cccc21 | 20100 | 2.54 | 6.84 |  |
| CC(/C=C1\SC(=S)N(CC(=O)O)C1=O)=C\c1ccccc1 |  |  |  | Activity (Mus musculus [4]): inactive; inhibition (Mus musculus [5]): Active; inhibition in vivo at 80 mg/kg (Mus musculus [6]): 65%; Activity (Mus musculus [7]): inactive; Activity (Mus musculus [8]): inactive; Activity (Mus musculus [9]; time 6.0 weeks): inactive; Activity (Mus musculus [10]; time 4.0 weeks): inactive |
| COc1cc(CCc2cccc3c2oc(=O)n3CC(=O)O)ccc1O | 172 | 4.81 | 7.05 | Activity [3]: 22.7% |
| O=C(O)Cn1c(=O)oc2ccc(/C=C/c3ccccc3)cc21 | 77 | 4.76 | 6.65 |  |
| O=C(O)Cn1c(=O)oc2c(-c3ccccc3)cccc21 | 3000 | 3.35 | 6.83 |  |
| O=C(O)Cn1c(=O)oc2cc(/C=C/c3ccc(O)cc3)ccc21 | 12400 | 3.24 | 7.33 |  |
| COc1ccc(-c2cccc3c2oc(=O)n3CC(=O)O)cc1 | 44 | 5.98 | 7.62 |  |
| CN(C)C(=N)NC(=N)N [METFORMIN] |  |  |  | inhibition (Mus musculus [5]): inactive; inhibition in vivo at 80 mg/kg (Mus musculus [6]): 43%; inhibition (Mus musculus [7]): Active; inhibition in vivo at 80 mg/kg (Mus musculus [8]; 1344 h): 18%; inhibition in vivo at 80 mg/kg (Mus musculus [9]; 1008 h, time 6 weeks): 41%; inhibition in vivo at 80 mg/kg (Mus musculus [10]; 672 h, time 4 weeks): 6% |
| COc1ccc(-c2cccc3c2oc(=O)n3CC(=O)O)c(OC)c1 | 847 | 4.14 | 7.07 |  |
| O=C(O)Cn1c(=O)oc2cccc(/C=C/c3ccccc3)c21 | 6.6 | 3.44 | 4.26 |  |
| O=C(O)Cn1c(=O)oc2c(-c3ccc(C(F)(F)F)cc3)cccc21 | 1480 | 4.84 | 8.01 |  |
| COc1ccc(-c2cccc3c2oc(=O)n3CC(=O)O)cc1OC | 510 | 4.49 | 7.20 |  |
